Experimental data taken from ChEMBL document CHEMBL6134900 (J Med Chem, 2025).

Tested on: NCI-H2030
Experiment: Antitumor activity against human NCI-H2030 cells harboring KRAS G12C mutant/SMARCA4 mutant assessed as cell growth inhibition incubated for 7 days by Incucyte S3 analysis
Assay type: functional, cell-based
Details: time 7.0 day; call rule not given here
Method in brief: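 H2030 cells plated at 500 per well and grown overnight at 37 °C. Treated with 3-fold dilutions of sotorasib, test agent, or both. Confluency imaged every 4 h for 7 days on IncuCyte S3. Synergy scored as Bliss/Lowe consensus, >10 taken as synergy.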

Q: Which Activity does the source give for `C=CC(=O)N1CCN(c2nc(=O)n(-c3c(C)ccnc3C(C)C)c3nc(-c4c(O)cccc4F)c(F)cc23)[C@@H](C)C1` here?
A: Active; Minimal Inhibition Observed
